According to ChEMBL document CHEMBL1208662, “Antimicrobial activity and a SAR study of some novel benzimidazole derivatives bearing hydrazone moiety” (Eur J Med Chem, 2010):
In brackets after ≈: the same amount, converted by molar mass.

Columns and labels:
[1] = system: Klebsiella pneumoniae; test: Antimicrobial activity against Klebsiella pneumoniae by broth microdilution method; assay type: functional
In short: (§1)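 CLSI M7-A7 broth microdilution, two-fold serial dilutions 800 down to 1.5625 μg/mL in Mueller–Hinton broth, pH 7. Compounds dissolved in DMSO; DMSO-only solvent control. Overnight cultures at 35 ± 1 °C, inoculum matched to McFarland 0.5, final 0.5-2.5 × 10^5 cfu/mL. MIC taken as last well without growth, µg/mL. Run twice. Chloramphenicol reference.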

[2] = system: Enterococcus faecalis; test: Antimicrobial activity against Enterococcus faecalis by broth microdilution method; assay type: functional; in short: as §1
[3] = system: Proteus vulgaris; test: Antimicrobial activity against Proteus vulgaris by broth microdilution method; assay type: functional; in short: as §1
[4] = system: Pseudomonas aeruginosa; test: Antimicrobial activity against Pseudomonas aeruginosa by broth microdilution method; assay type: functional; in short: as §1
[5] = system: Candida albicans; test: Antimicrobial activity against Candida albicans by broth microdilution method; assay type: functional
In short: (§2)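 Yeasts grown overnight at 35 ± 1 °C in Sabouraud dextrose broth. Tested by CLSI M7-A7 broth microdilution in Sabouraud dextrose broth, pH 7, two-fold serial dilutions 800 down to 1.5625 μg/mL of DMSO-dissolved compound. DMSO-only control. Inoculum matched to McFarland 0.5, final 0.5-2.5 × 10^5 cfu/mL. MIC is last well without growth, µg/mL. Duplicate readings. Ketoconazole reference.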

[6] = system: Escherichia coli; test: Antimicrobial activity against Escherichia coli 35218 by broth microdilution method; assay type: functional; in short: as §1
[7] = system: Salmonella typhimurium; test: Antimicrobial activity against Salmonella Typhimurium by broth microdilution method; assay type: functional, Salmonella enterica subsp. enterica serovar Typhimurium; details: Salmonella enterica; in short: as §1
[8] = system: Candida tropicalis; test: Antimicrobial activity against Candida tropicalis by broth microdilution method; assay type: functional; in short: as §2
[9] = system: Escherichia coli; test: Antimicrobial activity against Escherichia coli 25922 by broth microdilution method; assay type: functional; in short: as §1
[10] = system: Listeria monocytogenes; test: Antimicrobial activity against Listeria monocytogenes by broth microdilution method; assay type: functional; in short: as §1
[11] = system: Staphylococcus aureus; test: Antimicrobial activity against Staphylococcus aureus by broth microdilution method; assay type: functional; in short: as §1
[12] = system: Bacillus subtilis; test: Antimicrobial activity against Bacillus subtilis by broth microdilution method; assay type: functional; in short: as §1
[13] = system: Nakaseomyces glabratus; test: Antimicrobial activity against Candida glabrata by broth microdilution method; assay type: functional; in short: as §2
[14] = Toxicity in Artemia salina after 24 hrs; assay type: organism-based; details: in vivo

Row | Structure (SMILES) | MIC [1] | MIC [2] | MIC [3] | MIC [4] | MIC [5] | MIC [6] | MIC [7] | MIC [8] | MIC [9] | MIC [10] | MIC [11] | MIC [12] | MIC [13] | LC50 at 24 h [14]
1 | CN(C)c1ccc(/C=N/NC(=O)c2ccc(-c3nc4ccccc4[nH]3)cc2)cc1 | 50 µg/mL (≈ 130 µM) | 25 µg/mL (≈ 65.2 µM) | 50 µg/mL (≈ 130 µM) | 25 µg/mL (≈ 65.2 µM) | 100 µg/mL (≈ 261 µM) | 25 µg/mL (≈ 65.2 µM) | 25 µg/mL (≈ 65.2 µM) | 100 µg/mL (≈ 261 µM) | 100 µg/mL (≈ 261 µM) | 200 µg/mL (≈ 522 µM) | 50 µg/mL (≈ 130 µM) | 25 µg/mL (≈ 65.2 µM) | 50 µg/mL (≈ 130 µM) | –
2 | O=C(N/N=C/c1ccc(Cl)cc1)c1ccc(-c2nc3ccccc3[nH]2)cc1 | 12.5 µg/mL (≈ 33.3 µM) | 12.5 µg/mL (≈ 33.3 µM) | 25 µg/mL (≈ 66.7 µM) | 25 µg/mL (≈ 66.7 µM) | 50 µg/mL (≈ 133 µM) | 25 µg/mL (≈ 66.7 µM) | 6.25 µg/mL (≈ 16.7 µM) | 50 µg/mL (≈ 133 µM) | 100 µg/mL (≈ 267 µM) | 100 µg/mL (≈ 267 µM) | 12.5 µg/mL (≈ 33.3 µM) | 25 µg/mL (≈ 66.7 µM) | 50 µg/mL (≈ 133 µM) | > 1000 µg/mL
3 | O=C(N/N=C/c1ccc(Br)cc1)c1ccc(-c2nc3ccccc3[nH]2)cc1 | 12.5 µg/mL (≈ 29.8 µM) | 12.5 µg/mL (≈ 29.8 µM) | 25 µg/mL (≈ 59.6 µM) | 25 µg/mL (≈ 59.6 µM) | 100 µg/mL (≈ 239 µM) | 25 µg/mL (≈ 59.6 µM) | 12.5 µg/mL (≈ 29.8 µM) | 50 µg/mL (≈ 119 µM) | 50 µg/mL (≈ 119 µM) | 200 µg/mL (≈ 477 µM) | 25 µg/mL (≈ 59.6 µM) | 25 µg/mL (≈ 59.6 µM) | 100 µg/mL (≈ 239 µM) | > 1000 µg/mL
4 | O=C(N/N=C/c1ccc(F)cc1)c1ccc(-c2nc3ccccc3[nH]2)cc1 | 25 µg/mL (≈ 69.8 µM) | 25 µg/mL (≈ 69.8 µM) | 50 µg/mL (≈ 140 µM) | 50 µg/mL (≈ 140 µM) | 100 µg/mL (≈ 279 µM) | 25 µg/mL (≈ 69.8 µM) | 6.25 µg/mL (≈ 17.4 µM) | 50 µg/mL (≈ 140 µM) | 50 µg/mL (≈ 140 µM) | 200 µg/mL (≈ 558 µM) | 50 µg/mL (≈ 140 µM) | 25 µg/mL (≈ 69.8 µM) | 100 µg/mL (≈ 279 µM) | –
5 | Cc1ccc(/C=N/NC(=O)c2ccc(-c3nc4ccccc4[nH]3)cc2)cc1 | 12.5 µg/mL (≈ 35.3 µM) | 12.5 µg/mL (≈ 35.3 µM) | 25 µg/mL (≈ 70.5 µM) | 50 µg/mL (≈ 141 µM) | 100 µg/mL (≈ 282 µM) | 25 µg/mL (≈ 70.5 µM) | 6.25 µg/mL (≈ 17.6 µM) | 100 µg/mL (≈ 282 µM) | 100 µg/mL (≈ 282 µM) | 200 µg/mL (≈ 564 µM) | 25 µg/mL (≈ 70.5 µM) | 50 µg/mL (≈ 141 µM) | 100 µg/mL (≈ 282 µM) | > 1000 µg/mL
6 | COc1ccc(/C=N/NC(=O)c2ccc(-c3nc4ccccc4[nH]3)cc2)cc1 | 25 µg/mL (≈ 67.5 µM) | 12.5 µg/mL (≈ 33.7 µM) | 50 µg/mL (≈ 135 µM) | 25 µg/mL (≈ 67.5 µM) | 100 µg/mL (≈ 270 µM) | 25 µg/mL (≈ 67.5 µM) | 6.25 µg/mL (≈ 16.9 µM) | 50 µg/mL (≈ 135 µM) | 50 µg/mL (≈ 135 µM) | 200 µg/mL (≈ 540 µM) | 25 µg/mL (≈ 67.5 µM) | 25 µg/mL (≈ 67.5 µM) | 50 µg/mL (≈ 135 µM) | –
7 | O=C(N/N=C/c1ccc([N+](=O)[O-])cc1)c1ccc(-c2nc3ccccc3[nH]2)cc1 | 25 µg/mL (≈ 64.9 µM) | 25 µg/mL (≈ 64.9 µM) | 50 µg/mL (≈ 130 µM) | 50 µg/mL (≈ 130 µM) | 50 µg/mL (≈ 130 µM) | 25 µg/mL (≈ 64.9 µM) | 12.5 µg/mL (≈ 32.4 µM) | 100 µg/mL (≈ 259 µM) | 100 µg/mL (≈ 259 µM) | 200 µg/mL (≈ 519 µM) | 25 µg/mL (≈ 64.9 µM) | 50 µg/mL (≈ 130 µM) | 100 µg/mL (≈ 259 µM) | –
8 | O=C(N/N=C/c1ccc(C(F)(F)F)cc1)c1ccc(-c2nc3ccccc3[nH]2)cc1 | 25 µg/mL (≈ 61.2 µM) | 12.5 µg/mL (≈ 30.6 µM) | 50 µg/mL (≈ 122 µM) | 50 µg/mL (≈ 122 µM) | 100 µg/mL (≈ 245 µM) | 25 µg/mL (≈ 61.2 µM) | 12.5 µg/mL (≈ 30.6 µM) | 50 µg/mL (≈ 122 µM) | 100 µg/mL (≈ 245 µM) | 200 µg/mL (≈ 490 µM) | 25 µg/mL (≈ 61.2 µM) | 50 µg/mL (≈ 122 µM) | 100 µg/mL (≈ 245 µM) | –
9 | O=C(O)c1ccc(/C=N/NC(=O)c2ccc(-c3nc4ccccc4[nH]3)cc2)cc1 | 50 µg/mL (≈ 130 µM) | 50 µg/mL (≈ 130 µM) | 100 µg/mL (≈ 260 µM) | 100 µg/mL (≈ 260 µM) | 200 µg/mL (≈ 520 µM) | 50 µg/mL (≈ 130 µM) | 25 µg/mL (≈ 65 µM) | 200 µg/mL (≈ 520 µM) | 200 µg/mL (≈ 520 µM) | 400 µg/mL (≈ 1040 µM) | 50 µg/mL (≈ 130 µM) | 50 µg/mL (≈ 130 µM) | 200 µg/mL (≈ 520 µM) | –
10 | CC(=O)N1CCN(c2ccc(OCC3COC(Cn4ccnc4)(c4ccc(Cl)cc4Cl)O3)cc2)CC1 (configuration not stated) [KETOCONAZOLE] | – | – | – | – | 50 µg/mL (≈ 94.1 µM) | – | – | 50 µg/mL (≈ 94.1 µM) | – | – | – | – | 25 µg/mL (≈ 47 µM) | –

Now from value to compound, other results behind:

Row | MIC [1] | MIC [2] | MIC [3] | MIC [4] | MIC [5] | MIC [6] | MIC [7] | MIC [8] | MIC [9] | MIC [10] | MIC [11] | MIC [12] | MIC [13] | Structure (SMILES) | LC50 at 24 h [14]
11 | 25 µg/mL (≈ 73.4 µM) | 12.5 µg/mL (≈ 36.7 µM) | 50 µg/mL (≈ 147 µM) | 25 µg/mL (≈ 73.4 µM) | 50 µg/mL (≈ 147 µM) | 25 µg/mL (≈ 73.4 µM) | 12.5 µg/mL (≈ 36.7 µM) | 100 µg/mL (≈ 294 µM) | 100 µg/mL (≈ 294 µM) | 400 µg/mL (≈ 1180 µM) | 25 µg/mL (≈ 73.4 µM) | 25 µg/mL (≈ 73.4 µM) | 100 µg/mL (≈ 294 µM) | O=C(N/N=C/c1ccccc1)c1ccc(-c2nc3ccccc3[nH]2)cc1 | –
12 | 25 µg/mL (≈ 70.1 µM) | 25 µg/mL (≈ 70.1 µM) | 25 µg/mL (≈ 70.1 µM) | 25 µg/mL (≈ 70.1 µM) | 100 µg/mL (≈ 281 µM) | 25 µg/mL (≈ 70.1 µM) | 25 µg/mL (≈ 70.1 µM) | 100 µg/mL (≈ 281 µM) | 100 µg/mL (≈ 281 µM) | 400 µg/mL (≈ 1120 µM) | 50 µg/mL (≈ 140 µM) | 25 µg/mL (≈ 70.1 µM) | 100 µg/mL (≈ 281 µM) | O=C(N/N=C/c1ccc(O)cc1)c1ccc(-c2nc3ccccc3[nH]2)cc1 | –
13 | 12.5 µg/mL (≈ 34.2 µM) | 12.5 µg/mL (≈ 34.2 µM) | 50 µg/mL (≈ 137 µM) | 50 µg/mL (≈ 137 µM) | 100 µg/mL (≈ 274 µM) | 25 µg/mL (≈ 68.4 µM) | 12.5 µg/mL (≈ 34.2 µM) | 50 µg/mL (≈ 137 µM) | 100 µg/mL (≈ 274 µM) | 200 µg/mL (≈ 547 µM) | 25 µg/mL (≈ 68.4 µM) | 50 µg/mL (≈ 137 µM) | 100 µg/mL (≈ 274 µM) | N#Cc1ccc(/C=N/NC(=O)c2ccc(-c3nc4ccccc4[nH]3)cc2)cc1 | –
14 | 12.5 µg/mL (≈ 38.7 µM) | 12.5 µg/mL (≈ 38.7 µM) | 50 µg/mL (≈ 155 µM) | 50 µg/mL (≈ 155 µM) | – | 12.5 µg/mL (≈ 38.7 µM) | 12.5 µg/mL (≈ 38.7 µM) | – | 12.5 µg/mL (≈ 38.7 µM) | 50 µg/mL (≈ 155 µM) | 12.5 µg/mL (≈ 38.7 µM) | 12.5 µg/mL (≈ 38.7 µM) | – | O=C(N[C@H](CO)[C@H](O)c1ccc([N+](=O)[O-])cc1)C(Cl)Cl [CHLORAMPHENICOL] | –
